The list is not random: actives were taken first. Their share in the collection is about 1.1%.
DAGLB inh: diacylglycerol lipase beta (human) inhibition; Q8NCG7; HEK293T DAGLB membrane lysate, EnzChek fluorogenic substrate; inhibition, % at 5.17 µM; 340,000 tested, 0.059% active; in the data active = inhibition above about 34%
Vif inh: HIV Vif inhibition; 340,000 tested, 0.35% active; HEK293T cells, Vif self-association by quenched fluorescence, imaging, 24 h; inhibition, % at 7.49 µM; in the data active = inhibition above about 50%, passing the limit was not always enough
MT1-MMP act inh: MT1-MMP (human) activation inhibition; HT1080 RFP-PRO-GFP cells, GFP/RFP ratio fluorescence, overnight; percent of plate control window, DMSO zero; P50281; 360,000 tested, 0.061% active; GFP/RFP ratio change, % at 20 µM;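 active = GFP/RFP ratio change of at least 30% with cell ATP level not reduced by more than half and red fluorescence within 50% of control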
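Read-out: GFP/RFP fluorescence ratio; Test system: RFP-PRO-GFP reporter HT1080 cells; Compound dosing: single-point 20 µM compound, 1% DMSO; Times: overnight compound exposure at 37 °C.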
NR2E3 ag-1: activates human photoreceptor nuclear receptor NR2E3 | Q9Y5X4 | GST-NR2E3/biotin-RetCOR TR-FRET, 1536-well | inhibition of corepressor binding, % at 4.78 µM | 320,000 tested, 0.12% active | AID 2300;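 active = percent inhibition above the cutoff of mean plus 3 SD of all tested compounds, set per screening campaign, cut at about 20% in these data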
Target sequence (Q9Y5X4 whole entry, looked up): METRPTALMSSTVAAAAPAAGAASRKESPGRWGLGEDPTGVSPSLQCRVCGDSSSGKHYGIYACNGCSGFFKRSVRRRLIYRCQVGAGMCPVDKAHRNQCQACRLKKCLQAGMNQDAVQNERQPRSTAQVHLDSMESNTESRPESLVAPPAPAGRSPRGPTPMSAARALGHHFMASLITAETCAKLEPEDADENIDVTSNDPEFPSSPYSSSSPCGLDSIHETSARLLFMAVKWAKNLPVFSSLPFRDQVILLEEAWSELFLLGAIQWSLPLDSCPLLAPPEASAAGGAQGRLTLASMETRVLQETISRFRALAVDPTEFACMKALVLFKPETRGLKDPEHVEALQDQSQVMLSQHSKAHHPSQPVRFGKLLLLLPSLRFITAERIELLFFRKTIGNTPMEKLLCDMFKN
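System: GST-tagged NR2E3 plus biotinylated RetCOR corepressor; Buffer or medium: pH 7.5 Tris-based buffer; Probe or stimulus: RetCOR corepressor, biotinylated, 7 nM; Doses: compound at 4.8 µM, single dose; Schedule: 5 h incubation at 4 °C; Technique: time-resolved FRET; Evaluation: percent inhibition of TR-FRET ratio; Replication: one well per compound, singlicate testing.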
core dimer inh: HCV core protein dimerization inhibition; TR-FRET GST/Flag-core106 dimerization, 1536-well; inhibition, % at 5 µM; 300,000 tested, 0.33% active;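 active = inhibition above the mean of all tested compounds plus 3 SD, set per screening campaign, cut at about 45% in these data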
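test system = GST/Flag-tagged HCV core106 proteins | probe or stimulus = Eu donor and XL665 acceptor anti-tag antibodies | times = compound-protein-antibody incubation 4 h at 22.5 °C | signal = TR-FRET, excitation 340 nm, emission 617 and 671 nm | measure = percent inhibition of core106 dimerization signal | controls = wells lacking GST-core106 and wells with excess unlabelled core106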
NR2E3 ag-2: human photoreceptor-specific nuclear receptor agonism. Q9Y5X4. AID 602229. 360,000 tested, 0.35% active. CHO-S Gal4-NCOR/VP16-NR2E3 two-hybrid, luciferase. inhibition of corepressor binding, % at 3.98 µM;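 active = inhibition above the mean of all tested compounds plus 3 SD, cut at about 70% in these data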;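 also: higher means lower luciferase signal from less NR2E3 corepressor binding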
Each line names hits and unclear results; the compound was inactive in the other large screens.

c1ccc(CN2CCN(c3ncnc4c3[nH]c3ccccc34)CC2)cc1	none
CO[C@@]12[C@@H]3N[C@@H]3CN1C1=C(C(=O)C(N)=C(C)C1=O)[C@@H]2COC(N)=O	none (no result: NR2E3 ag-1, core dimer inh)
CC(C)CN(C(=O)COC(=O)CSc1ccccc1)c1c(N)n(Cc2ccccc2)c(=O)[nH]c1=O	Vif inh 50.3
CC(C)(C)N1C(=O)[C@H]2[C@@H](c3ccc(Br)cc3)N3C(=O)N(c4cccc(Cl)c4)C(=O)[C@@]3(Cc3ccccc3)[C@H]2C1=O	none
COc1ccc(CNc2ncnc3sccc23)cc1OC	NR2E3 ag-2 79.9
c1ccc2c(c1)oc1c(Nc3ccc4c(c3)OCO4)ncnc12	none
CCOc1ccc(OCC)c(S(=O)(=O)NCc2ccccc2)c1	Vif inh 55.4
COc1ccc(OC)c(S(=O)(=O)Nc2cc3c(cc2N2CCCC2)n(C)c(=O)c(=O)n3C)c1	none
CC(=O)Nc1ccc(NC(=O)c2csc([C@@H]3C[C@H](O)[C@@H](CO)O3)n2)cc1	none (no result: DAGLB inh, NR2E3 ag-1, core dimer inh)
CCOC(=O)[C@]12CCCC=C1N(Cc1ccccc1)C(=O)[C@H](CC(=O)N1CCCCCC1)C2	none (no result: DAGLB inh, Vif inh, NR2E3 ag-1, core dimer inh, NR2E3 ag-2)
C#CCOCCOCCOCCNc1nc(N2CCN(C(=O)CCCCCCCCCCNC(=O)[C@H](CCCCN)n3cc(CCCC(=O)O)nn3)CC2)nc(N2CCN(C(=O)CCCCCCCCCCNC(=O)[C@H](CCCN=C(N)N)n3cc(C[C@@H](C)CC)nn3)CC2)n1	none
CN(C)C(=O)c1ccc(NC(=O)c2cccc(-n3cnnn3)c2)cc1	none (no result: NR2E3 ag-1, core dimer inh)
CCN(CC)S(=O)(=O)c1ccc(C(=O)NCC(c2ccc(OC)cc2)N2CCOCC2)cc1 (stereo unspecified)	none
N#Cc1ccccc1NC(=O)COC(=O)c1ccc2c(c1)OCCO2	none
COc1cc(CNCc2ccccc2)c(Br)cc1OC1CCCC1	Vif inh 74.9
Cc1ccc(CNC(=O)CN2C(=O)COc3ccc(S(=O)(=O)N4CCCCC4)cc32)o1	none
N#Cc1cccc(C(=O)Nc2ccc(S(=O)(=O)Nc3nccs3)cc2)c1	Vif inh 65.9 (no result: NR2E3 ag-1, core dimer inh)
Cc1cccc(-c2nnn(Cc3nnc(NC(=O)c4ccccc4)s3)n2)c1	Vif inh 72.7
CCN(CC)CCOC(=O)c1ccc(N/C=C(/C#N)c2nc(-c3ccc(OC)cc3)cs2)cc1	none
O=c1c2c(-c3ccco3)csc2nc(SCc2cn3cccnc3n2)n1-c1ccccc1	core dimer inh 66.1 (no result: Vif inh)
COC(=O)c1cccc(NC(=O)CCNC(=O)c2ccco2)c1	none (no result: MT1-MMP act inh)
Cc1ccc(NC(=O)NNC(=O)c2ccc3c(c2)NC(=O)C(C)(C)O3)cc1	none
O=C(CN1C(=O)/C(=C/c2cccc(Br)c2)SC1=S)NC1=NCCS1	core dimer inh 49.6
CC(=O)Nc1ccc(-c2ccnc3c2CC(C(=O)NCc2ccccc2)O3)cc1 (stereo unspecified)	Vif inh 66.0 (no result: DAGLB inh, NR2E3 ag-1, core dimer inh)
CCn1c(/C=C/c2ccc(F)cc2)nc2ccccc2c1=O	Vif inh 60
O=C(NC1CCCCC1)c1cccnc1Sc1ccccc1	none
O=C(NCCCNC(=O)c1ccc(-c2cccc(Cl)c2)o1)c1cnccn1	none
CC1CCN(Cc2c(C(=O)N/N=C/c3cc(Br)ccc3O)nnn2-c2nonc2N)CC1	Vif inh 52.5
Cc1nc2ccc(C(=O)NCCc3c[nH]c4ccccc34)cn2c1N(C)C(=O)CCc1ccccc1	Vif inh 54.0 (no result: DAGLB inh, NR2E3 ag-1, core dimer inh)
Cc1cccc(-n2cnc3c(c2=O)c2nc4ccccc4nc2n3Cc2ccco2)c1	core dimer inh 59.9
O=C(Nc1ccc2c(c1)OCCO2)C1CC1c1ccccc1 (stereo unspecified)	none
Cc1ccc2c(c1)sc1nncn12	none (no result: NR2E3 ag-1, core dimer inh)
CCOc1ccc(NC(=O)CCc2nnc3ccc(N4CCC5(CC4)OCCO5)nn23)cc1	none
CCn1ncc(N2CCOCC2)c(Cl)c1=O	none
COc1cc(C2C(C#N)=C(N)Oc3cc(C)oc(=O)c32)cc2c1OCO2 (stereo unspecified)	core dimer inh 65
O=C(CSc1nnc(COc2ccc(Cl)cc2)o1)NC1CC2CCC1C2 (stereo unspecified)	none
O=c1[nH]c(COc2ccccc2)nc2ccccc12	none
Cc1cc2oc3ccc(NCCCN4CCOCC4)cc3c(=O)c2cc1C	none
CCn1cc(C(=O)N[C@@H](CCSC)C(=O)NCCCOC)c(=O)c2cc3c(cc21)OCO3	none
Cc1ccc(OCC(=O)N/N=C/C=C/c2ccco2)cc1	core dimer inh 67.3 (no result: Vif inh)
Cc1ccc(S(=O)(=O)N2[C@H](CC(=O)c3ccc(F)cc3)OC[C@@H]2C)cc1	none (no result: DAGLB inh, Vif inh, NR2E3 ag-1, core dimer inh, NR2E3 ag-2)
COC(C(=O)N/N=C/c1ccc(OCC(=O)N2CCOCC2)cc1)c1ccccc1 (stereo unspecified)	none
O=C1CCC/C(=N/NC(=O)c2ccc(NS(=O)(=O)c3cccs3)cc2)C1	Vif inh 51.7
CC1=C(C(=O)N(C)C)CC(CC(=O)NCCN2CCOCC2)C(=O)N1CCCN1CCCC1=O (stereo unspecified)	none (no result: DAGLB inh, NR2E3 ag-1, core dimer inh)
O=C(Nc1cccc(C(=O)O)c1)/C(=C\c1ccc(F)cc1)NC(=O)c1ccco1	Vif inh 64
Cc1csc(NC(=O)CSc2nc(C)cs2)n1	none (no result: Vif inh)
CCOC(=O)/C=c1\s/c(=C\c2ccc(C(F)(F)F)cc2)c(=O)n1CC(=O)NCc1ccco1	core dimer inh 54.5
COc1ccc(C(=O)C[C@@H]2OC[C@H](Cc3ccccc3)N2S(=O)(=O)c2ccc(C)cc2)cc1OC	none (no result: DAGLB inh, Vif inh, NR2E3 ag-1, core dimer inh, NR2E3 ag-2)
NC(=O)C(=O)NCCCN1CCOCC1	none
CC1CN(C(=S)Nc2ccc(F)cc2F)CC(C)O1 (stereo unspecified)	none (no result: Vif inh)
CCOC(=O)c1sc(NC(=S)NC(=O)CC(C)C)cc1C	core dimer inh 71
Cc1cc(-c2csc(NC(=O)c3ccc(C#N)cc3)n2)c(C)n1Cc1ccco1	core dimer inh 48.6
COc1ccc2[nH]cc(CCNS(=O)(=O)c3ccccc3)c2c1	none
N#CC(C#N)=C(Nc1ccc(F)cc1)SCc1cccc(Br)c1	NR2E3 ag-2 94
O=C(NCc1ccccn1)C1CCN(C2CCN(Cc3cccc(F)c3)CC2)CC1	none (no result: NR2E3 ag-1, core dimer inh)
OCCO	Vif inh 55.2 (no result: NR2E3 ag-1, core dimer inh)
Cc1cc(-c2csc(NC(=O)c3cc4ccccc4o3)n2)c(C)n1C	core dimer inh 74.2
Cc1nc(NCc2ccc(S(N)(=O)=O)cc2)c2c(C)c(C)sc2n1	none
COc1ccc(N2C(=O)[C@@H]3[C@H](C2=O)[C@H](C(=O)c2ccc(OC(C)=O)cc2)N2N=CC=C[C@@H]32)cc1	core dimer inh 46.1 (no result: DAGLB inh, Vif inh, MT1-MMP act inh, NR2E3 ag-2)
CC/C(=N/Nc1cccc(C)c1)c1cnnc(SC)n1	Vif inh 81.7
COc1ccc(Nc2ccc(OC)cc2)cc1	MT1-MMP act inh 37.5 (no result: DAGLB inh)

Assay outcomes (PubChem BioAssay)
